High-throughput results: PubChem, several laboratories
This is a sample that favours compounds with a hit; in the whole collection about 6% have one here.
Ecoli WT expand: growth inhibitors of E. coli BW25113 wild type. OD600 absorbance. growth inhibition, % at 100 µM. hit rate 0.15% among 98,000;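 active means growth inhibition above about 50% at one test dose, limit read from the data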;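 further: growth measured after 20 h incubation at 37 °C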
EphB4 antag: blocks human EphB4 binding to ephrin-B2. P54760. EphB4 LBD / TNYL-RAW-Alexa532 peptide, fluorescence polarization. inhibition, % at 7 µM. hit rate 0.15% among 97,000. AID 720;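 active means inhibition above the screen-wide mean inhibition plus 3 SD, cut at about 15% in these data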;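 further: 0% = DMSO wells and 100% = excess unlabeled TNYL-RAW peptide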
PostGolgi ctrl: yeast control strain growth, post-Golgi counter-screen; efflux-deficient yeast background strain, growth absorbance A615, 16 h; inhibition, % at 10 µM; hit rate 5% among 98,000
PostGolgi yeast: growth inhibition of a yeast mutant, post-Golgi transport screen; post-Golgi transport phenotypic cell assay; inhibition, % at 10 µM; hit rate 0.9% among 98,000; AID 739;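 further: yeast cells grown in 1536-well plates; yeast grown about 18 h at 30C before absorbance read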
tolC growth inh: growth inhibitors of E. coli BW25113 tolC mutant | OD615 | growth inhibition, % at 10 µM (by protocol) | hit rate 2.2% among 65,000;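 active means growth inhibition at or above a cutoff equal to the mean over every tested compound plus 3 SD, cut at about 60% in these data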;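 further: growth measured after 20 h incubation at 37 °C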
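Test system: E. coli BW25113 ΔtolC::kan bacteria | Medium: Kanamycin-containing LB broth (50 µg/mL) | Dosing: One dose of 10 µM final | Times: 20 h incubation with compound, 37 °C | Detection: Optical density read at 615 nm | Read-out basis: Percent growth inhibition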
Numbers without * were called inactive; . = no result given. Unless noted, no stated cut-off is given here; in the data, active means inhibition above about 30%; inactive means the rest.

SMILES	Ecoli WT expand	EphB4 antag	PostGolgi ctrl	PostGolgi yeast	tolC growth inh
N#Cc1c(C(F)(F)F)cc(-c2ccc(Cl)c(Cl)c2)nc1SCCN1CCOCC1	-23	-3	12	1	.
Cc1ccc(C(=O)NCc2ccc(Cl)c(Cl)c2)o1	22	-6	4	3	43
COc1ccc(-c2nnc(NC(=O)c3ccc(S(=O)(=O)N4CCCc5ccccc54)cc3)o2)cc1	-7	-1	20	2	15
COc1ccc(-c2nc(-c3cccs3)c(-c3cccs3)[nH]2)cc1OC	-9	-4	38*	17	.
c1ccc(N(c2ccccc2)c2nc(N3CCCC3)nc(-n3ccnc3)n2)cc1	5	0	32*	2	6
CCOC(=O)NCc1ccc(Cl)c(Cl)c1	15	0	36*	4	14
CC(C)(C)c1ccc(S(=O)(=O)Nc2cccnc2)cc1	-6	3	30*	-3	.
CCOc1ccc(-c2n[nH]c(C)c2Oc2ccccc2OC)c(O)c1	11	-2	5	4	95*
Cc1csc(Sc2ccc([N+](=O)[O-])cc2C(=O)OCC(=O)NC(=O)NC(C)(C)C)n1	-4	2	7	2	.
CCC(C)(C)n1nnnc1C(c1cc2cc(C)cc(C)c2[nH]c1=O)N1CCN(Cc2ccc3c(c2)OCO3)CC1 (centres undefined)	-7	4	37*	18	.
O=S(=O)(N/N=C1/CC(c2ccccc2)Oc2ccccc21)c1ccc(Br)cc1 (centres undefined)	3	-1	38*	-5	.
O=C(Cc1ccc(F)cc1)Nc1c2c(nn1-c1cccc(Cl)c1)CS(=O)C2 (centres undefined)	-1	3	10	-2	15
O=C(Nc1ccn(Cc2ccccc2F)n1)c1ccc(COc2cc(Cl)ccc2Cl)o1	-8	0	13	1	.
COc1ccccc1CNC(=O)c1cc2c(C)nn(Cc3ccc(F)cc3)c2s1	-21	1	33*	-4	.
CC(=O)NCCc1ccc(S(=O)(=O)Nc2cccnc2)cc1	4	4	33*	5	-10
N#C/C(=N\Nc1c(Cl)cccc1Cl)C(=O)NN	10	-3	9	2	.
O=C(CCN1C(=O)COc2ccccc21)NCc1cccs1	-3	-7	13	-5	-11
CCOCCCNC(=O)C(c1ccc(Cl)cc1)N1CCN(C(=O)c2ccco2)CC1 (centres undefined)	2	-7	-6	-3	-7
COc1ccc(-c2[nH]ncc2-c2cnc(C)s2)c(O)c1	7	-11	-1	-4	1
COc1cccc(-c2nnc(NC(=O)c3ccc(S(=O)(=O)N4CCOCC4)cc3)o2)c1	-4	-1	6	4	94*
CCOc1ccc(N(CC(=O)NC2CCCC2)C(=O)CSc2nnc(COc3ccccc3)o2)cc1	-4	-2	14	0	.
c1ccc(-c2cc3c(ccc4nonc43)nn2)cc1	-1	0	10	-1	13
CC(C)CC(=O)NC(NC(=S)Nc1sc2c(c1C#N)CCCC2)C(Cl)(Cl)Cl (centres undefined)	-1	5	11	3	.
COC(=O)c1ccc(NC(=O)CSc2nccn2CCc2ccccc2)cc1	-3	-7	30	-7	.
CSc1nnc(-c2ccccc2)n1C	9	-4	31*	8	-1
SMILES	Ecoli WT expand	EphB4 antag	PostGolgi ctrl	PostGolgi yeast	tolC growth inh
Cc1cc2ncn(CC(O)COc3cccc(C(=O)O)c3)c2cc1C (centres undefined)	5	-7	-7	35*	-19
CCCN(CC1CC1)c1nc(N)c2c(N)nc(OC)cc2c1C#N	-10	2	35*	8	.
Cc1nc(-c2cccc(NS(=O)(=O)c3ccc4ccccc4c3)c2)cs1	-22	4	39*	8	.
O=C1c2cccc3c(Nc4ccccc4Cl)c([N+](=O)[O-])cc(c23)C(=O)N1CCO	0	-2	17	45*	.
CCOc1ccc(OCC)c(NC(=O)CN(c2ccc(C)cc2)S(=O)(=O)c2c(C)noc2C)c1	-18	8	5	-1	18
Cc1cc2nc(C)n(CCCNC(=O)Nc3cccc4ccccc34)c2cc1C	-2	-4	3	-2	.
CCOC(=O)CN1C(=O)C2Cc3ccccc3CN2C1=S (centres undefined)	3	1	1	4	.
COc1ccc(-n2nnc3c(SCC(=O)N4CCCc5ccccc54)ncnc32)cc1	.	.	.	.	-15
CCc1ccc(-c2cc(C(=O)N3N=C(C(F)F)CC3(O)C(F)F)c3ccccc3n2)cc1 (centres undefined)	-7	8	37*	2	.
